How the values were obtained:
[1] = Inhibition of Toxoplasma gondii recombinant His6-tagged GSK-3 expressed in Escherichia coli using GS-1 peptide as substrate after 30 mins by scintillation counting analysis in presence of gamma-33P-ATP; assay type: cell-free
In short: (§1)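 His6-tagged recombinant GSK-3 expressed in E. coli (TOP10/pBAD-Thio-TOPO for P. falciparum and T. gondii, arabinose-induced; BL21(DE3)-pRARE2/pET15 for C. parvum, IPTG at 15 °C), Ni-NTA purified. Assayed with 40 μM GS-1 phosphopeptide, 15 μM γ-33P-ATP in pH 7.5 Tris buffer with MgCl2, EGTA, DTT, heparin, BSA; 30 min, 30 °C; P81 paper, phosphoric acid washes, scintillation counting. DMSO controls; dose-response IC50, triplicate points.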

[2] = Inhibition of Plasmodium falciparum recombinant His6-tagged GSK-3 expressed in Escherichia coli using GS-1 peptide as substrate after 30 mins by scintillation counting analysis in presence of gamma-33P-ATP; in short: as §1
[3] = Inhibition of pig GSK-3 by radiometric protein kinase assay; parameters: species or system Sus scrofa
In short: (§2)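 Native affinity-purified porcine GSK-3 in the radiometric assay: 40 μM GS-1 peptide, 15 μM γ-33P-ATP, pH 7.5 Tris/MgCl2/EGTA/DTT/heparin/BSA buffer, 30 min at 30 °C, P81 filter binding and scintillation counting. IC50 from dose-response curves with triplicate points; top concentration 10 or 100 μM.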

Plasmodium falciparum = assay: Antiplasmodial activity against Plasmodium falciparum at 15 uM after 72 hrs by luciferase reporter gene assay; assay type: functional
In short: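 NF54:LUC P. falciparum erythrocytic stages (luciferase under hrp2 promoter) at 3% parasitemia, 25% hematocrit; compounds in RPMI-1640 with 1% DMSO, triplicate wells; untreated, DMSO-only and non-luciferase NF54 blank wells. […] Bright-Glo lysis, luminescence read.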

[4] = target: RAC-alpha serine/threonine-protein kinase (Homo sapiens) (UniProt P31749); assay: Inhibition of PKB alpha (unknown origin) at 10 uM
RAC-alpha serine/threonine-protein kinase (Homo sapiens), sequence (P31749 whole entry): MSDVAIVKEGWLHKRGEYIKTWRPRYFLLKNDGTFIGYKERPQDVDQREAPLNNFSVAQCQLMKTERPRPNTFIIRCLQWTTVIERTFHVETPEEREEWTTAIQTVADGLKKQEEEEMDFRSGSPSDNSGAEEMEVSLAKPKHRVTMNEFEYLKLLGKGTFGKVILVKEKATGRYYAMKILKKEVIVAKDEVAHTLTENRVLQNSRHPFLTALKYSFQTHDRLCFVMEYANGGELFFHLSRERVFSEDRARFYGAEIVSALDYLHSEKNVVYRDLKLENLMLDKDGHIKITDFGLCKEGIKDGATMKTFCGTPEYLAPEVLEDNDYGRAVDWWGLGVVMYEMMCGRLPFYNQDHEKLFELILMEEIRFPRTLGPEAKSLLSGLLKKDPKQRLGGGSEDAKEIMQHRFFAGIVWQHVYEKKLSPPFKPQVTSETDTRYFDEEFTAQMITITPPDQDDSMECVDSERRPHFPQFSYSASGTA
In short: (§3)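 Dundee human kinase selectivity panel (77 kinases); test compound at 1 and 10 μM, percentage kinase inhibition recorded.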

[5] = target: Serine/threonine-protein kinase PAK 4 (Homo sapiens) (UniProt O96013); assay: Inhibition of PAK4 (unknown origin) at 10 uM; in short: as §3
Serine/threonine-protein kinase PAK 4 (Homo sapiens), sequence (O96013 whole entry, looked up): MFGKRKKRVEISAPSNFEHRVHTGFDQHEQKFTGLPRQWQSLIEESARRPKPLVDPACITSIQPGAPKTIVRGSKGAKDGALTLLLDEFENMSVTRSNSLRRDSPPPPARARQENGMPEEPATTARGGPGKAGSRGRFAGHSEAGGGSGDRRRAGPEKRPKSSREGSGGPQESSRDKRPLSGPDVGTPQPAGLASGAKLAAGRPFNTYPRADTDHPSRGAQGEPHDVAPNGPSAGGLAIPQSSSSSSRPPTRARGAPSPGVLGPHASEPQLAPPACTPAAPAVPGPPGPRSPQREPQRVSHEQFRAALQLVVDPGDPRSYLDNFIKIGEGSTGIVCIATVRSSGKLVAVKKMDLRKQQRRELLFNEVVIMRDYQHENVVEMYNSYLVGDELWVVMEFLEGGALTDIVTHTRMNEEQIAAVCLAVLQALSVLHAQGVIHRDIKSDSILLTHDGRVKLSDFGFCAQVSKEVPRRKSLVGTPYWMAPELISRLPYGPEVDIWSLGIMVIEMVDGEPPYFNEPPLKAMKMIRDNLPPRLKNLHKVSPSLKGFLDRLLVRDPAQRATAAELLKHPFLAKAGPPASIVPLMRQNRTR

[6] = target: Mitogen-activated protein kinase 11 (Homo sapiens) (UniProt Q15759); assay: Inhibition of P38beta MAPK (unknown origin) at 10 uM; in short: as §3
Mitogen-activated protein kinase 11 (Homo sapiens), sequence (Q15759 whole entry): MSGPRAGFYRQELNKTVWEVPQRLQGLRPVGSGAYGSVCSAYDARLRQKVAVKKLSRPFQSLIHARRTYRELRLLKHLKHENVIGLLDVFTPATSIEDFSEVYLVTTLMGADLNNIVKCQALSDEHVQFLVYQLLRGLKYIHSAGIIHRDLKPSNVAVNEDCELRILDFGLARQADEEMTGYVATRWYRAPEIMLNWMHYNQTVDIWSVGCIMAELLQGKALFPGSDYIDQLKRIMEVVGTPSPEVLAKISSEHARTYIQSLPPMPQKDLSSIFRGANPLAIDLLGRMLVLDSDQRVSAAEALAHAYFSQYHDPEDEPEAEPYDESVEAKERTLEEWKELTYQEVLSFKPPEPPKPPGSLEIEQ

[7] = target: Mitogen-activated protein kinase 14 (Homo sapiens) (UniProt Q16539); assay: Inhibition of P38alpha MAPK (unknown origin) at 10 uM; in short: as §3
Mitogen-activated protein kinase 14 (Homo sapiens), sequence (Q16539 whole entry): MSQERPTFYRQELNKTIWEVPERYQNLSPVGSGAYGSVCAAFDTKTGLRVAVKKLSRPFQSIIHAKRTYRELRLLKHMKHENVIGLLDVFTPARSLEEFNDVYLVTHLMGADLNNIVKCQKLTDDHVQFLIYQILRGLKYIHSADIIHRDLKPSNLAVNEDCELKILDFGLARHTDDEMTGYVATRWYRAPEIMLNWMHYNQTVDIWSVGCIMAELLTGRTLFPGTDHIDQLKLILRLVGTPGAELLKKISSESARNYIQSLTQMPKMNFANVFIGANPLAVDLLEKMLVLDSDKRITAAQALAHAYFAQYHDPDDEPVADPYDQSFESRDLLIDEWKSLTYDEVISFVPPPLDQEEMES

[8] = target: T1, Mitogen-activated protein kinase 15 (Homo sapiens) (UniProt Q8TD08); assay: Inhibition of ERK8 (unknown origin) at 10 uM; in short: as §3
T1 sequence (whole entry): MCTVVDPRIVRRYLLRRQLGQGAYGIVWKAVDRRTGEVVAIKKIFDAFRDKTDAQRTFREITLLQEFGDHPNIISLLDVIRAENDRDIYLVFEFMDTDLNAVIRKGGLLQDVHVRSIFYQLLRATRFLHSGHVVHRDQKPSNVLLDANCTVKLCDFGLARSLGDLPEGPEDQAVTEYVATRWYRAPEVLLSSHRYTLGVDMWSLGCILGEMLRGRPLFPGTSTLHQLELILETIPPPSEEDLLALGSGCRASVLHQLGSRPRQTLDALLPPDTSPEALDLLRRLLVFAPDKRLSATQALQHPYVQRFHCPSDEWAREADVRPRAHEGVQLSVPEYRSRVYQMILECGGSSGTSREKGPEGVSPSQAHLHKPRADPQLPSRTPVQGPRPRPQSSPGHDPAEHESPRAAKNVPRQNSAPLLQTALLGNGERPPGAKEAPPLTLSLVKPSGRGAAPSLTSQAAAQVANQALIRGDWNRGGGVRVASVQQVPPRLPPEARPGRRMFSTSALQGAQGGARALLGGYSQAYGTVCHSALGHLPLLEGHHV

[9] = target: Serine/threonine-protein kinase Chk2 (Homo sapiens) (UniProt O96017); assay: Inhibition of CHK2 (unknown origin) at 10 uM; in short: as §3
Serine/threonine-protein kinase Chk2 (Homo sapiens), sequence (O96017 whole entry): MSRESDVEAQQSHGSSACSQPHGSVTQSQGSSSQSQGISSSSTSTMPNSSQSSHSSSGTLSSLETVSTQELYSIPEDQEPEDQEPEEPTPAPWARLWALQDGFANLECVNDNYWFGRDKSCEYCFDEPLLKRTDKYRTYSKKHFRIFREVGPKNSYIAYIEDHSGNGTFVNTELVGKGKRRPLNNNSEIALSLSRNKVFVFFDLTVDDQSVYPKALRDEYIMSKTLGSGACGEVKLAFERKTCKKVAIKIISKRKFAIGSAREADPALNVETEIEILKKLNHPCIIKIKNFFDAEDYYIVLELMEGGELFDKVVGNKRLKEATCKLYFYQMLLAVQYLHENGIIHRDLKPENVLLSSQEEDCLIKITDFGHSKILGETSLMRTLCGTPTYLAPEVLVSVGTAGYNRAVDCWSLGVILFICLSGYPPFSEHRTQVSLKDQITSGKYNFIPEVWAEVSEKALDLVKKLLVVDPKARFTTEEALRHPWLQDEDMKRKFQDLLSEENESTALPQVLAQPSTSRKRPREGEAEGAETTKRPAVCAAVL

[10] = target: Calcium/calmodulin-dependent protein kinase type 1 (Homo sapiens) (UniProt Q14012); assay: Inhibition of CAMK1 (unknown origin) at 10 uM; in short: as §3
Calcium/calmodulin-dependent protein kinase type 1 (Homo sapiens), sequence (Q14012 whole entry, looked up): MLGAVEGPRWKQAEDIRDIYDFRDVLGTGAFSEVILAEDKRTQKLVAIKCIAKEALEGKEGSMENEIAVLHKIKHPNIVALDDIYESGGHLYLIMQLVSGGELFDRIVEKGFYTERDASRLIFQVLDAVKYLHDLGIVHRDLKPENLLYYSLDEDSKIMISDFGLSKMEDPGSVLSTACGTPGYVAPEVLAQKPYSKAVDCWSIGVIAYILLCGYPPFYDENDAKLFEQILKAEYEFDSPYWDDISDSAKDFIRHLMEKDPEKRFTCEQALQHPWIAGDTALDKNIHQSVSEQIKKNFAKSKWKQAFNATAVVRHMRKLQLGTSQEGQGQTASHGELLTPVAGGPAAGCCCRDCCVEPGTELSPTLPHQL

[11] = target: Glycogen synthase kinase-3 (Sus scrofa, UniProt B2LUN4+I6LNT8); assay: Inhibition of pig GSK-3alpha/beta; in short: as §2
[12] = Inhibition of Trypanosoma brucei GSK-3
[13] = Inhibition of Trypanosoma cruzi GSK-3
[14] = Inhibition of Cryptosporidium parvum recombinant His6-tagged GSK-3 expressed in Escherichia coli using GS-1 peptide as substrate after 30 mins by scintillation counting analysis in presence of gamma-33P-ATP; in short: as §1

IC50 [2]: 480 nM
IC50 [3]: > 10 µM
inhibition [4]: > 80%
inhibition [5]: > 50%
inhibition [6]: > 50%
inhibition [7]: > 50%
inhibition [9]: > 50%
inhibition [10]: > 50%
IC50 [11]: > 10 µM
IC50 [14]: > 100 µM
Compound: N#Cc1c(N)nc2sc(C(=O)c3cccc(Cl)c3)c(N)c2c1-c1ccccc1Cl
IC50 [1]: > 100 µM
inhibition at 15 µM (Plasmodium falciparum): 100%
inhibition [8]: > 50%
IC50 [12]: > 100 µM
IC50 [13]: > 100 µM
